Experimental findings from ChEMBL document CHEMBL1123462, “Indolo[2,1-c][1,4]benzodiazepines: a new class of antiallergic agents” (J Med Chem, 1986) are described below.

Experiment [1] concerns Rattus norvegicus. In words: Compound was tested for the inhibition of rat passive cutaneous anaphylaxis (PCA) at 10 mg/kg dose ip (1h pretreatment). The experiment is classed as functional. To be noted: route intraperitoneal.
The test system of experiment [2] is Cavia porcellus. In words: Compound was tested for the inhibition of guinea pig active lung anaphylaxis (ALA) at 0.001 mg/kg iv. The experiment is classed as functional. The method, boiled down:
(§1)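 Guinea pigs were sensitized with egg albumin 1 mg sc plus Bordetella pertussis vaccine adjuvant. Two weeks later: pentobarbital 65 mg/kg ip, then trachea, jugular vein and carotid cannulated. Drug given iv before an iv egg albumin challenge (0.5 mg/kg). Airway resistance (bronchoconstriction) and arterial pressure monitored. %inhibition given as mean ± SE; ED50 iv with 95% confidence limits.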

Experiment [3] concerns Cavia porcellus. In words: Compound was tested for the inhibition of guinea pig active lung anaphylaxis (ALA) administered intravenously. The experiment is classed as functional. To be noted: iv. The method, boiled down: as §1
In experiment [4] the test system is Cavia porcellus. As to the kind of experiment: Inhibition of guinea pig ALA at a dose of 1 mg/kg 1 hr after postdosing intraperitoneally. The experiment is classed as functional. As to conditions: ip, route intraperitoneal. The method, boiled down:
(§2)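 Guinea pigs were sensitized with egg albumin 1 mg sc plus pertussis vaccine adjuvant. Two weeks later they were anesthetized (pentobarbital 65 mg/kg ip) and cannulated. Drug was given ip or orally at 1 mg/kg. Challenge with egg albumin 0.5 mg/kg iv at 1, 7, 8 or 24 h post-dose, with bronchoconstriction measured. %inhibition given as mean ± SD.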

For experiment [5], the system named is Cavia porcellus. In words: Inhibition of guinea pig ALA at a dose of 1 mg/kg 1 hr after postdosing orally. The experiment is classed as functional. To be noted: route oral. Put shortly: as §2
In experiment [6] the test system is Cavia porcellus. As to the kind of experiment: Inhibition of guinea pig ALA at a dose of 1 mg/kg 24 hr after postdosing intraperitoneally. The experiment is classed as functional. As to conditions: ip, route intraperitoneal. The method, boiled down:
as §2

Experiment [7] deals with Cavia porcellus. As to the kind of experiment: Inhibition of guinea pig ALA at a dose of 1 mg/kg 24 hr after postdosing orally. The experiment is classed as functional. To be noted: route oral. Put shortly: as §2
Experiment [8] concerns Cavia porcellus. In words: Inhibition of guinea pig ALA at a dose of 1 mg/kg 7 hr after postdosing intraperitoneally. The experiment is classed as functional. To be noted: ip, route intraperitoneal. Put shortly:
as §2

For experiment [9], the system named is Cavia porcellus. As to the kind of experiment: Inhibition of guinea pig ALA at a dose of 1 mg/kg 8 hr after postdosing orally. The experiment is classed as functional. As to conditions: route oral. Put shortly:
as §2

The test system of experiment [10] is Rattus norvegicus. In words: Compound was tested for the inhibition of rat passive cutaneous anaphylaxis (PCA) administered intraperitoneally. The experiment is classed as functional. As to conditions: ip. Put shortly: (§3)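 Male Sprague-Dawley rats were given 0.05 mL of high-titer IgE rat anti-ovalbumin antiserum intradermally. 24 h later: iv ovalbumin plus Evans Blue in saline, with simultaneous intradermal serotonin and histamine. Drug given ip 1 h before antigen. At 30 min, skin was reflected and wheal size and colour scored against a chart. %inhibition = (1 − mean treated/mean control score)×100. Dunnett's test, p ≤ 0.05.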

Experiment [11] deals with Rattus norvegicus. As to the kind of experiment: Compound was tested […] for the inhibition of serotonin release in rat peritoneal cell. The experiment is classed as functional.
Experiment [12] concerns Rattus norvegicus. As to the kind of experiment: Compound was tested for percent inhibition, at 0.37 mg/kg administered intraperitoneally against histamine. To be noted: ip, route intraperitoneal. The experiment is classed as functional. The method, boiled down: as §3
The test system of experiment [13] is Rattus norvegicus. In words: Compound was tested for percent inhibition, at 0.37 mg/kg administered intraperitoneally against serotonin by Dunnett's test. The experiment is classed as functional. As to conditions: ip, route intraperitoneal. Put shortly: as §3
Experiment [14] deals with Rattus norvegicus. As to the kind of experiment: Compound was tested for percent inhibition, at 3.3 mg/kg administered intraperitoneally against histamine by Dunnett's test. The experiment is classed as functional. As to conditions: ip, route intraperitoneal. Put shortly: as §3
Experiment [15] relates to Rattus norvegicus. As to the kind of experiment: Compound was tested for percent inhibition, at 3.3 mg/kg administered intraperitoneally against rat passive cutaneous anaphylaxis by Dunnett's test. The experiment is classed as functional. To be noted: ip, route intraperitoneal. The method, boiled down:
as §3

Experiment [16] concerns Rattus norvegicus. In words: Compound was tested for percent inhibition, at 3.3 mg/kg administered intraperitoneally against serotonin by Dunnett's test. The experiment is classed as functional. To be noted: ip, route intraperitoneal. The method, boiled down: as §3
Experiment [17] concerns Rattus norvegicus. In words: Compound was tested for the inhibition of rat passive cutaneous anaphylaxis (PCA) at 0.37 mg/kg dose ip (1h pretreatment). The experiment is classed as functional. As to conditions: route intraperitoneal. Put shortly: as §3
Experiment [18] is filed under the species Cavia porcellus. In words: Compound was tested for the inhibition of guinea pig active lung anaphylaxis (ALA) Percent inhibition. The experiment is classed as functional. Put shortly:
as §1

For experiment [19], the system named is Cavia porcellus. In words: Compound was tested for the inhibition of guinea pig active lung anaphylaxis (ALA) Dose administered intravenously. The experiment is classed as functional. The method, boiled down:
as §1

Experiment [20] deals with Cavia porcellus. As to the kind of experiment: Percent inhibition at a dose of 1 mg/kg at given time postdosing intraperitoneally 7 h. To be noted: ip, route intraperitoneal. The experiment is classed as functional. The method, boiled down:
as §2

The subject of experiment [21] is Cavia porcellus. As to the kind of experiment: Percent inhibition at a dose of 1 mg/kg at given time postdosing orally 1 h. The experiment is classed as functional. To be noted: route oral. The method, boiled down: as §2
Experiment [22] relates to Cavia porcellus. In words: Percent inhibition at a dose of 1 mg/kg at given time postdosing orally 8 h. The experiment is classed as functional. As to conditions: route oral. The method, boiled down:
as §2

Experiment [23] concerns Cavia porcellus. As to the kind of experiment: Percent inhibition at a dose of 1 mg/kg at given time postdosing orally 24 h. The experiment is classed as functional. To be noted: route oral. Put shortly: as §2
Experiment [24] has as its system Cavia porcellus. As to the kind of experiment: Percent inhibition at a dose of 1 mg/kg at given time postdosing intraperitoneally 1 h. As to conditions: ip, route intraperitoneal. The experiment is classed as functional. The method, boiled down:
as §2

For experiment [25], the system named is Cavia porcellus. As to the kind of experiment: Percent inhibition at a dose of 1 mg/kg at given time postdosing intraperitoneally 24 h. The experiment is classed as functional. To be noted: ip, route intraperitoneal. Put shortly:
as §2

Experiment [26] deals with Rattus norvegicus. As to the kind of experiment: Compound was tested for the inhibition of rat passive cutaneous anaphylaxis (PCA) Dose administered intraperitoneally. The experiment is classed as functional. The method, boiled down: as §3
Experiment [27] has as its system Rattus norvegicus. In words: Compound was tested for percent inhibition, at 1.1 mg/kg administered intraperitoneally against histamine. The experiment is classed as functional. As to conditions: ip, route intraperitoneal. Put shortly: as §3
In experiment [28] the test system is Rattus norvegicus. As to the kind of experiment: Compound was tested for percent inhibition, at 1.1 mg/kg administered intraperitoneally against serotonin by Dunnett's test. The experiment is classed as functional. As to conditions: ip, route intraperitoneal. Put shortly: as §3
For experiment [29], the species on record is Rattus norvegicus. As to the kind of experiment: Compound was tested for the inhibition of rat passive cutaneous anaphylaxis (PCA) Percent inhibition. The experiment is classed as functional. Put shortly:
as §3

The subject of experiment [30] is Rattus norvegicus. As to the kind of experiment: Compound was tested […] for the inhibition of serotonin release in rat peritoneal cell.
Experiment [31] deals with Rattus norvegicus. In words: Compound was tested for the inhibition of rat passive cutaneous anaphylaxis (PCA) at 10 mg/kg dose ip. The experiment is classed as functional. To be noted: route intraperitoneal.

In the case of `c1ccc2c(c1)Cn1c(cc3ccccc31)C(N1CCOCC1)=N2`, the inhibition in vivo (in general, the change of the read-out against control, counted positive when it falls) at 10 mg/kg in experiment [1] came out at 0.4%.

As for `CN1CCC(=C2c3ccccc3CC(=O)c3sccc32)CC1` [KETOTIFEN], in [2], the inhibition in vivo at 0.001 mg/kg worked out at 57%. Also, the 50% effective dose (ED50) (in general, the dose at which the effect has come halfway, by size or by number of responders) in experiment [3] was found to be 0.002 mg/kg; in [10], 0.32 mg/kg. Also, the inhibition in vivo at 1 mg/kg came to 82% in [4]; 68% in experiment [5]; 6.5% in experiment [6]; 37% in experiment [7]; 68% in experiment [8]; 73% in experiment [9]. Moreover, the IC50 (as a rule, the concentration needed to halve the response being measured) in experiment [11] came out at 22.9 µM. In addition, the inhibition in vivo at 0.37 mg/kg in [12] was determined as 64.6%; in [13], 14.8%; in experiment [17], 63.3%. The inhibition in vivo at 3.3 mg/kg in experiment [14] was 62.5%; in experiment [15], 92.4%; in [16], 35.3%.

Turning to `O=c1[nH]c2ccccc2n1CCCN1CCN(C(c2ccccc2)c2ccccc2)CC1` [OXATOMIDE], the Inhibition (in general, the drop in the measured response relative to a control, in per cent) in [18] worked out at 43%; in [29], 69.1%. Further, the Dose in experiment [19] stood at 1 mg/kg; in experiment [26] it was 1.1 mg/kg. Further, the inhibition in vivo at 1 mg/kg in [20] is 54%; in experiment [21], -5%; in experiment [22], 45%; in [23] it was 25%; in experiment [24], 16%; in experiment [25] it was 10.6%. In experiment [10], this compound showed an ED50 of 1.2 mg/kg. Also, the inhibition in vivo at 1.1 mg/kg stood at 38% in experiment [27] and 35.1% in [28]. Further, the results for the inhibition in vivo at 3.3 mg/kg in [14], in experiment [15] and in experiment [16] were 49.3%, 100% and 46.5%, respectively. Moreover, it took 20.1 µM to reach half-maximal inhibition in experiment [30] (IC50).

As to `OC1CCN(C2=Nc3ccccc3Cn3c2cc2ccccc23)CC1`, the inhibition in vivo at 10 mg/kg in experiment [1] was 40.2%.

Compound `CCCCN1CCN(C2=Nc3ccccc3Cn3c2cc2ccccc23)CC1` registered an ED50 in experiment [10] of 1.32 mg/kg. In [17], the inhibition in vivo at 0.37 mg/kg came to 39.9%.

Consider `O=C1Nc2ccccc2Cn2c1cc1ccccc12`, for which, in experiment [31], the inhibition in vivo at 10 mg/kg amounted to 23.2%.
